From ChEMBL document CHEMBL1687745 (Antimicrob Agents Chemother, 2009)
Values after ≈ are worked out from the molar mass of the structure shown. Active and inactive are the calls of the source. The calls are words filed in the database; no cut-off is given here.

Legend:
Brevibacillus brevis = experiment: Antimicrobial activity against Bacillus brevis clinical isolate by broth microdilution method; type: functional
Summary of the method: (§1)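 Broth microdilution. Log-phase cultures (5 × 10^5 CFU/ml) seeded in 96-well plates with compound from 0 to 20 µM or 1% DMSO control. Incubated at 37°C for 16 to 20 h. Growth read as absorbance at 600 nm.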

Pseudomonas aeruginosa = experiment: Antimicrobial activity against Pseudomonas aeruginosa PAO1 by broth microdilution method; type: functional; summary of the method: as §1
Staphylococcus aureus [1] = experiment: Antibacterial activity against Staphylococcus aureus Smith infected in Swiss Webster mouse assessed as assessed as protection against microbe-induced mortality at 10 mg/kg, iv administered as single dose 15 mins post bacterial challenge measured 48 hrs post infection; type: functional
Summary of the method: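 Swiss Webster mice (n = 10/group) were challenged i.p. with 8.3 × 10^8 CFU. After 15 min they received a single i.v. dose in 10% dimethyl acetamide–5% dextrose in water (pH 4.0), alongside vehicle and daptomycin (10 mg/kg) controls. Survival was followed for 48 h.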

Bacillus anthracis [2] = experiment: Protection against Bacillus anthracis Sterne spores induced cell death in mouse J774A1 cells assessed as dead cells at 10 uM by Sytox green dye staining assay relative to untreated control; type: functional, J774.A1
Bacillus anthracis [3] = experiment: microbe, parasite or virus in culture; conditions: Ames
Bacillus anthracis [4] = experiment: Antimicrobial activity against Bacillus anthracis Ames by broth microdilution method in presence of 10% fetal calf serum; type: functional
Bacillus subtilis [5] = experiment: Effect on bacterial membrane permeability in Bacillus subtilis BD54 upto 10 times MIC using DiSC3 fluorescent dye staining based fluorimetric assay; type: functional, organism-based
Summary of the method: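 B. subtilis BD54 grown in LB to OD600 0.4–0.5, washed, and resuspended to OD600 0.1 in 5 mM HEPES pH 7.4 with 20 mM glucose. Loaded with 1 µM DiSC3(5) for 10 min at room temperature, then 100 mM KCl added. […] Fluorescence read at 5 min (ex 622, em 670 nm). DNP 200 µg/ml positive control; mean ± SD of 8 wells.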

Bacillus anthracis [6] = experiment: Antibacterial activity against Bacillus anthracis Ames spores infected in C57BL/6 mouse assessed as mouse survival rate at 1 mg/kg, ip for 5 days every 6 hrs administered 6 hrs post bacterial challenge measured up to 20 days post infection; type: functional; conditions: route intraperitoneal
Burkholderia mallei = experiment: Antimicrobial activity against Burkholderia mallei ATCC 23344 by broth microdilution method; type: functional
Bacillus subtilis [7] = experiment: Inhibition of DNA synthesis in Bacillus subtilis BD54 at 5 X MIC by [3H]thymidine incorporation assay; type: functional, organism-based
Summary of the method: (§2)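 Precursors were [methyl-3H]thymidine (DNA), [5-3H]uridine (RNA), L-[4,5-3H]leucine (protein) and N-acetyl-D-[1-3H]glucosamine (cell wall). Samples taken over time, precipitated with equal volume of ice-cold 20% TCA, filtered on glass fibre, and counted. cpm plotted against time.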

Enterococcus faecalis [8] = experiment: Antimicrobial activity against Enterococcus faecalis 29212 clinical isolate by broth microdilution method; type: functional
Bacillus anthracis [9] = experiment: Antimicrobial activity against Bacillus anthracis Vollum clinical isolate by broth microdilution method; type: functional
Staphylococcus aureus [10] = experiment: Antibacterial activity against MBX 1090 resistant Staphylococcus aureus NCTC8325 isolates selected on 10 to 12 days of serial passage through MBX 1090; type: functional
Summary of the method: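 Eight independent S. aureus NCTC8325 cultures were grown with compound at 0.125× to 128× MIC. Each day, cells were passaged from the highest-concentration well still showing >50% of untreated growth, for up to 20 days. Colonies isolated from resistant cultures were confirmed by MIC assay.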

[11] = tested on: Mycolicibacterium smegmatis; experiment: Antimicrobial activity against Mycobacterium smegmatis 700009 by broth microdilution method; type: functional; summary of the method: as §1
Bacillus licheniformis = experiment: Antimicrobial activity against Bacillus licheniformis clinical isolate by broth microdilution method; type: functional
[12] = Cytotoxicity against human HeLa cells after 3 days by MTS assay in presence of 10% fetal calf serum; type: cell-based
Bacillus anthracis [13] = experiment: microbe, parasite or virus in culture; conditions: Ames; remark: listed apart in the source
Klebsiella pneumoniae = experiment: Antimicrobial activity against Klebsiella pneumoniae 5657 by broth microdilution method; type: functional; summary of the method: as §1
[14] = tested on: Mycolicibacterium smegmatis; experiment: Antimicrobial activity against Mycobacterium smegmatis 35798 by broth microdilution method; type: functional; summary of the method: as §1
Bacillus anthracis [15] = experiment: Inhibition of spore germination in Bacillus anthracis Sterne spores at MIC after 4 hrs; type: functional, organism-based
Staphylococcus aureus [16] = experiment: Antimicrobial activity against Staphylococcus aureus by broth microdilution method; type: functional; summary of the method: as §1
Yersinia pestis = experiment: Antimicrobial activity against Yersinia pestis by broth microdilution method; type: functional
Bacillus anthracis [17] = experiment: Antimicrobial activity against Bacillus anthracis Sterne spores by broth microdilution method; type: functional
Staphylococcus aureus [18] = experiment: Antimicrobial activity against methicillin-resistant Staphylococcus aureus clinical isolate by broth microdilution method; type: functional
Bacillus anthracis [19] = experiment: Protection against Bacillus anthracis Sterne spores induced cell death in mouse J774A1 cells assessed as live viable cells at 10 uM by Sytox green dye staining assay relative to untreated control; type: functional, J774.A1
Escherichia coli = experiment: Antimicrobial activity against Escherichia coli J53 clinical isolate by broth microdilution method; type: functional
Bacillus subtilis [20] = experiment: Antimicrobial activity against Bacillus subtilis clinical isolate by broth microdilution method; type: functional
Burkholderia cepacia = experiment: Antimicrobial activity against Burkholderia cepacia clinical isolate by broth microdilution method; type: functional; summary of the method: as §1
Enterococcus faecium = experiment: Antimicrobial activity against vancomycin-resistant Enterococcus faecium B42762 by broth microdilution method; type: functional
Enterococcus faecalis [21] = experiment: Antimicrobial activity against vancomycin-resistant Enterococcus faecalis ATCC 51575 by broth microdilution method; type: functional
HeLa = experiment: Effect on cell membrane integrity in human HeLa cells assessed as lactate dehydrogenase release at 32 times MIC against Staphylococcus aureus by CytoTox ONE homogenous membrane integrity assay; type: cell-based
Summary of the method: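 Confluent HeLa cells in DMEM treated for 1 h with a range of compound concentrations, 1% DMSO final. […] LDH activity in the supernatant measured by a membrane-integrity kit.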

Bacillus pumilus = experiment: Antimicrobial activity against Bacillus pumilus clinical isolate by broth microdilution method; type: functional; summary of the method: as §1
Staphylococcus aureus [22] = experiment: Antimicrobial activity against Staphylococcus aureus ATCC 25923 by broth microdilution method; type: functional; summary of the method: as §1
Staphylococcus aureus [23] = experiment: Antimicrobial activity against methicillin-resistant Staphylococcus aureus 1094 by broth microdilution method; type: functional
Bacillus anthracis [24] = experiment: Antimicrobial activity against Bacillus anthracis Sterne vegetative cells by broth microdilution method; type: functional
Priestia megaterium = experiment: Antimicrobial activity against Bacillus megaterium clinical isolate by broth microdilution method; type: functional
[25] = tested on: Burkholderia pseudomallei; experiment: Antimicrobial activity against Burkholderia pseudomallei DD503 by broth microdilution method; type: functional
Enterococcus faecalis [26] = experiment: Antimicrobial activity against Enterococcus faecalis clinical isolate by broth microdilution method; type: functional; summary of the method: as §1
[27] = tested on: Mycolicibacterium smegmatis; experiment: Antimicrobial activity against Mycobacterium smegmatis 19420 by broth microdilution method; type: functional; summary of the method: as §1
[28] = tested on: Burkholderia thailandensis; experiment: Antimicrobial activity against Burkholderia thailandensis by broth microdilution method; type: functional
Bacillus anthracis [29] = experiment: Inhibition of spore outgrowth in Bacillus anthracis Sterne spores assessed as reduction in bacterial CFU count at 0.1 ug/ml after 4 hrs relative to untreated control; type: functional, organism-based
Bacillus subtilis [30] = experiment: Inhibition of cell wall synthesis in Bacillus subtilis BD54 at 5 X MIC by N-acetyl-D-[1-3H] glucosamine incorporation assay; type: functional; summary of the method: as §2
Bacillus subtilis [31] = experiment: Inhibition of RNA synthesis in Bacillus subtilis BD54 at 5 X MIC by [5-3H]uridine incorporation assay; type: functional; summary of the method: as §2
Bacillus subtilis [32] = experiment: Inhibition of protein synthesis in Bacillus subtilis BD54 at 5 X MIC by L-[4,5-3H]leucine incorporation assay; type: functional, organism-based; summary of the method: as §2

C(=C\c1cc2ccc(C3=NCCN3)cc2[nH]1)/c1cc2ccc(C3=NCCN3)cc2[nH]1
MIC (Brevibacillus brevis): 0.6 µg/mL (≈ 1.52 µM) | MIC (Pseudomonas aeruginosa): 25 µg/mL (≈ 63.4 µM) | survival at 10 mg/kg (Staphylococcus aureus [1]): 80% | Activity (Bacillus anthracis [2]): 27% | MBC (Bacillus anthracis [3]): 2.3 µg/mL (≈ 5.83 µM) | MIC (Bacillus anthracis [3]): 0.6 µg/mL (≈ 1.52 µM) | MIC (Bacillus anthracis [4]): 0.6 µg/mL | Activity (Bacillus subtilis [5]): Active | survival at 1 mg/kg (Bacillus anthracis [6]): 100% | MIC (Burkholderia mallei): 1.6 µg/mL (≈ 4.06 µM) | inhibition (Bacillus subtilis [7]): Active | MIC (Enterococcus faecalis [8]): 0.3 µg/mL (≈ 0.76 µM) | MBC (Bacillus anthracis [9]): 1.2 µg/mL (≈ 3.04 µM) | MIC (Bacillus anthracis [9]): 0.6 µg/mL (≈ 1.52 µM) | MIC (Staphylococcus aureus [10]): 16 µg/mL (≈ 40.6 µM) | MIC [11]: 0.2 µg/mL (≈ 0.507 µM) | MIC (Bacillus licheniformis): 2.3 µg/mL (≈ 5.83 µM) | CC50 at 72 h [12]: 10 µg/mL | MIC (Bacillus anthracis [13]): 0.2 µg/mL (≈ 0.507 µM) | MIC (Klebsiella pneumoniae): 1.3 µg/mL (≈ 3.3 µM) | MIC [14]: 0.1 µg/mL (≈ 0.253 µM) | inhibition (Bacillus anthracis [15]): inactive | MIC (Staphylococcus aureus [16]): 1.2 µg/mL (≈ 3.04 µM) | MIC (Yersinia pestis): 13 µg/mL (≈ 33 µM) | MIC (Bacillus anthracis [17]): 0.3 µg/mL (≈ 0.76 µM) | MIC (Staphylococcus aureus [18]): 2.3 µg/mL (≈ 5.83 µM) | Activity (Bacillus anthracis [19]): 73% | MIC (Escherichia coli): 0.6 µg/mL (≈ 1.52 µM) | MIC (Bacillus subtilis [20]): 0.3 µg/mL (≈ 0.76 µM) | MIC (Burkholderia cepacia): 19 µg/mL (≈ 48.2 µM) | MIC (Enterococcus faecium): 0.3 µg/mL (≈ 0.76 µM) | MIC (Enterococcus faecalis [21]): 0.6 µg/mL (≈ 1.52 µM) | Activity (HeLa): Non-toxic | MIC (Bacillus pumilus): 0.2 µg/mL (≈ 0.507 µM) | MIC (Staphylococcus aureus [22]): 0.9 µg/mL (≈ 2.28 µM) | MIC (Staphylococcus aureus [23]): 0.6 µg/mL (≈ 1.52 µM) | MIC (Bacillus anthracis [24]): 1.2 µg/mL (≈ 3.04 µM) | MIC (Priestia megaterium): 0.6 µg/mL (≈ 1.52 µM) | MIC [25]: 3.1 µg/mL (≈ 7.86 µM) | MIC (Enterococcus faecalis [26]): 0.6 µg/mL (≈ 1.52 µM) | MIC [27]: 0.2 µg/mL (≈ 0.507 µM) | MIC [28]: 19 µg/mL (≈ 48.2 µM)

O=C(O)c1cn(C2CC2)c2cc(N3CCNCC3)c(F)cc2c1=O [CIPROFLOXACIN]
MIC (Pseudomonas aeruginosa): 0.1 µg/mL (≈ 0.302 µM) | inhibition (Bacillus subtilis [7]): Active | MIC [11]: 0.4 µg/mL (≈ 1.21 µM) | inhibition (Bacillus anthracis [29]): Active | MIC (Klebsiella pneumoniae): 0.2 µg/mL (≈ 0.604 µM) | MIC [14]: 0.2 µg/mL (≈ 0.604 µM) | inhibition (Bacillus subtilis [30]): Active | MIC (Enterococcus faecium): 20 µg/mL (≈ 60.4 µM) | MIC (Enterococcus faecalis [21]): 0.6 µg/mL (≈ 1.81 µM) | inhibition (Bacillus subtilis [31]): Active | MIC (Staphylococcus aureus [22]): 0.3 µg/mL (≈ 0.905 µM) | MIC (Staphylococcus aureus [23]): 5 µg/mL (≈ 15.1 µM) | inhibition (Bacillus subtilis [32]): Active | MIC [27]: 0.1 µg/mL (≈ 0.302 µM)
